Compound activity from PubChem.
An excerpt weighted towards active compounds, which were near 12% of everything screened.
L major viab = Leishmania major promastigote growth inhibition; Leishmania major promastigotes, resazurin fluorescence viability; inhibition, % at 10 µM; actives 9% (n = 200,000); in the data active = inhibition above about 50%;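 also: promastigotes grown with compound for 44 hours at 28 °C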
RAM inhibit = blocks the yeast RAM network; S. cerevisiae dse1pr::URA3 reporter, 5-FOA growth OD615, 2 d; analog-sensitive cbk1-as2 kinase mutant strain; inhibition, % at 50 µM; AID 868; actives 1.8% (n = 190,000);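 active = inhibition above a set limit, 3 SD over mean compound inhibition, cut at about 8.4% in these data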;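 also: 0% = DMSO-only wells with no growth and 100% = 10 µM 1-NA-PP1 full growth; inhibition rescues growth on 5-FOA so higher OD means more RAM inhibition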
ABCG2 inh = inhibitors of human ABCG2 transporter, ABCB1 counter-screen; Q9UNQ0; IgMXP3 cells, JC-1 efflux, flow cytometry; inhibition, % at 6.6 µM; actives 0.1% (n = 190,000); AID 1325;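 active = inhibition above 80%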;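 also: 0% = DMSO and 100% = nicardipine control wells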
Target sequence (Q9UNQ0 whole entry, looked up): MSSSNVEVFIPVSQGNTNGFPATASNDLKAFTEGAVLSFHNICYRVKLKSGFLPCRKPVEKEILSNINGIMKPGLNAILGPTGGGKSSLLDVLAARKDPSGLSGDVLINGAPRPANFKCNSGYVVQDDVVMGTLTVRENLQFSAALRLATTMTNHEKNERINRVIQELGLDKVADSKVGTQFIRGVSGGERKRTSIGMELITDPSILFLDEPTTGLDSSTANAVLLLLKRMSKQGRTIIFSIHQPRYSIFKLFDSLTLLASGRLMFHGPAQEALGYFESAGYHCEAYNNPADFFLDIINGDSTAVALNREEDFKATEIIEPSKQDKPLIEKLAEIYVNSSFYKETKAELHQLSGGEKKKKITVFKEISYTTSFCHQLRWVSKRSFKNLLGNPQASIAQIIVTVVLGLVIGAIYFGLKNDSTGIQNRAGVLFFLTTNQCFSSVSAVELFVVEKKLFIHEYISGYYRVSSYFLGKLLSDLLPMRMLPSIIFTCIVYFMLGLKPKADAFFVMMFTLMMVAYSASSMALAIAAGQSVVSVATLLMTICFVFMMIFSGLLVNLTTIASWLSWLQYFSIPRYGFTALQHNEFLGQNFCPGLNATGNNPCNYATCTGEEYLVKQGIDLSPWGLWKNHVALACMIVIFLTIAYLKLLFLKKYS
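System: two drug-resistant human cell lines, ABCG2 and ABCB1; controls: nicardipine high and DMSO low controls; times: 10 min exposure at 25 °C with rotation, no wash; detection: flow cytometry of retained JC-1 fluorescence; read-out basis: percent efflux inhibition, scaled nicardipine 100% to DMSO 0%; doses: one concentration, 6.6 µM final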
ABCB1 inh = inhibitors of human ABCB1 transporter, ABCG2 counter-screen | P08183 | CCRF-Adr cells, JC-1 efflux, flow cytometry | inhibition, % at 6.6 µM | actives 0.067% (n = 190,000) | AID 1326; in the data active = inhibition above about 40%;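 also: 0% = vehicle and 100% = reference inhibitor; higher value means more JC-1 retained so stronger ABCB1 efflux block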
WT yeast gro inh = growth inhibition of WT yeast, mitochondrial fusion screen; mitochondrial fusion phenotypic screen, WT strain; inhibition, % at 10 µM; actives 2.1% (n = 190,000); in the data active = inhibition above about 58%; tested in S. cerevisiae
RAM efflux-def = RAM network inhibition, efflux-deficient strain. shares compounds with RAM inhibit. S. cerevisiae efflux-deficient reporter strain, 5-FOA growth OD615, 2 days. max inhibition, %. 1,200 tested, under 10 active. AID 1305; call rule not given here;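 also: plate controls were vehicle for no effect and reference inhibitor for full effect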
* marks the source's active call; other numbers are inactive results.

For COc1ccc(CNc2oc(COc3ccc(Cl)cc3)nc2C#N)cc1 the results were L major viab -5, RAM inhibit 13*, ABCG2 inh 1, ABCB1 inh 0, WT yeast gro inh 71* and RAM efflux-def 3.
Screening Cc1ccc(N(CCCCN2C(=O)c3ccccc3C2=O)C(=O)c2cccs2)cc1 returned L major viab -2, RAM inhibit 12*, ABCG2 inh 9, ABCB1 inh 2, WT yeast gro inh -5 and RAM efflux-def 3.
CC(C)COP(=O)(CNC(=O)CN1C(=O)c2ccccc2S1(=O)=O)OCC(C)C was read as L major viab -2, RAM inhibit -1, ABCG2 inh 14, ABCB1 inh 3 and WT yeast gro inh -33.
For CCN(Cc1ccccc1)S(=O)(=O)c1ccc(S(=O)(=O)N(Cc2ccccn2)Cc2ccco2)cc1 the results were L major viab 2, RAM inhibit 13*, ABCG2 inh 0, ABCB1 inh 0, WT yeast gro inh 1 and RAM efflux-def 2.
`CC1CCN(C(=O)CSc2nnc(CSc3ncccn3)n2C)CC1` gave L major viab -9, RAM inhibit -1, ABCG2 inh 1, ABCB1 inh -1 and WT yeast gro inh 3.
For CCOC(=O)N1CCC(NC(=O)c2cc3c(=O)[nH]c4ccccc4c3n2C)CC1 the results were L major viab -7, RAM inhibit 4, ABCG2 inh 3, ABCB1 inh 3 and WT yeast gro inh 3.
CC(=C\c1ccccc1)/C=C1/SC(=S)N(C(C(=O)O)C(C)C)C1=O (stereo not drawn) was read as L major viab 0, RAM inhibit 21*, ABCG2 inh -2, ABCB1 inh 0, WT yeast gro inh 2 and RAM efflux-def 4.
CC(=O)c1ccc(OCc2ccc(Oc3c(Cl)cccc3[N+](=O)[O-])cc2)cc1 was read as L major viab 49, RAM inhibit 13*, ABCG2 inh 12, ABCB1 inh 1, WT yeast gro inh 13 and RAM efflux-def 1.
O=C(O)CCN1C(=O)/C(=C/c2cn(-c3ccccc3)nc2-c2cccs2)SC1=S was read as L major viab -4, RAM inhibit 12*, ABCG2 inh 1, ABCB1 inh 0, WT yeast gro inh -5 and RAM efflux-def 2.
O=C(O)c1ccccc1CSc1ccccn1 was read as L major viab -8, RAM inhibit 0, ABCG2 inh 0, ABCB1 inh 0 and WT yeast gro inh -7.
`Cc1cccc(NCCC#N)c1` gave L major viab -6, RAM inhibit 2, ABCG2 inh 4, ABCB1 inh 1 and WT yeast gro inh 7.
For O=C(/C=C/c1cccc([N+](=O)[O-])c1)NCCSCc1ccc(Cl)cc1Cl the results were L major viab 0, RAM inhibit 12*, ABCG2 inh 13, ABCB1 inh 1, WT yeast gro inh 21 and RAM efflux-def 3.
`Cc1cccc(C(=O)NCc2nnc3c4ccccc4c(-c4ccccc4)nn23)c1` gave L major viab 5, RAM inhibit 12*, ABCG2 inh 0, ABCB1 inh 2, WT yeast gro inh 12 and RAM efflux-def 4.
Screening CCNC(=O)CSc1nc2ccccc2c(=O)n1-c1cc(OC)ccc1OC returned L major viab -2, RAM inhibit 1, ABCG2 inh 4, ABCB1 inh 1 and WT yeast gro inh -9.
`O=C1Nc2ccccc2/C1=N\N=C\C1=C(N2CCOCC2)C(=C\c2ccccc2)/CC1` gave L major viab 27, RAM inhibit 13*, ABCG2 inh -1, ABCB1 inh 0, WT yeast gro inh 61* and RAM efflux-def 5.
`CCCCCCN(C(=O)CCCCCN1C(=O)NC(c2ccc(-c3ccccc3)cc2)C(C(=O)OCc2ccccc2)=C1C)C(C)C(=O)NCCCC` (stereo not drawn) gave L major viab -2, RAM inhibit 28*, ABCG2 inh 13, ABCB1 inh 5, WT yeast gro inh -21 and RAM efflux-def 6.
COC(=O)c1ccc(CSc2nc(-c3ccco3)cc(C(F)(F)F)n2)o1 was read as L major viab 9, RAM inhibit 18*, ABCG2 inh 2, ABCB1 inh 1, WT yeast gro inh 3 and RAM efflux-def 2.
`CCN(CC)S(=O)(=O)c1cccc(C(=O)c2c(C)cc3ccccn23)c1` gave L major viab 8, RAM inhibit 15*, ABCG2 inh 29, ABCB1 inh 3, WT yeast gro inh 31 and RAM efflux-def 2.
`Cc1ccc(NC(=O)COC(=O)CCC(=O)c2ccc(C(C)(C)C)cc2)c([N+](=O)[O-])c1` gave L major viab -3, RAM inhibit 14*, ABCG2 inh 2, ABCB1 inh 1, WT yeast gro inh -7 and RAM efflux-def 4.
For Cc1cc(-c2nn(-c3ccccc3F)cc2CN(C)CC(O)CO)c(C)s1 (stereo not drawn) the results were L major viab 3, RAM inhibit 1, ABCG2 inh 3, ABCB1 inh 0 and WT yeast gro inh 10.
Screening O=C(N/N=C/C=C/c1ccccc1)NC1CCCCC1 returned L major viab 2, RAM inhibit 0, ABCG2 inh 12, ABCB1 inh 2 and WT yeast gro inh 4.
For CCOC(=O)C1CN(S(=O)(=O)c2cccc(C(F)(F)F)c2)c2cc(CC(=O)OC)ccc2O1 (stereo not drawn) the results were L major viab -2, RAM inhibit 16*, ABCG2 inh 2, ABCB1 inh 1, WT yeast gro inh 5 and RAM efflux-def 2.
`COC(=O)c1nn(-c2ccccc2)c(Cl)c1/C=N/OCc1ccc(Cl)cc1Cl` gave L major viab 1, RAM inhibit 17*, ABCG2 inh 2, ABCB1 inh 0, WT yeast gro inh -3 and RAM efflux-def 4.
`Cc1nnc(C)n1/N=C/c1cc(Br)cc(Br)c1O` gave L major viab -9, RAM inhibit -1, ABCG2 inh 3, ABCB1 inh 1 and WT yeast gro inh -4.
Cc1cc(Cl)ccc1OCCn1cncn1 was read as L major viab -5, RAM inhibit 2, ABCG2 inh 6, ABCB1 inh 1 and WT yeast gro inh -9.
For CCOC(=O)C/C(C)=N\Nc1nc(-c2ccccc2)cs1 the results were L major viab 25, RAM inhibit 1, ABCG2 inh 0, ABCB1 inh 0 and WT yeast gro inh 7.
For O=C(COC(=O)c1ccccc1Cc1ccccc1)Nc1ccc(SC(F)F)cc1 the results were L major viab 6, RAM inhibit 14*, ABCB1 inh 10, WT yeast gro inh 70* and RAM efflux-def 4.
For CCCCC(=O)Nc1cccc(-c2csc(-c3ccccc3)n2)c1 the results were L major viab -4, RAM inhibit 18*, ABCG2 inh 2, ABCB1 inh 0, WT yeast gro inh 32 and RAM efflux-def 4.
For O=C(CN(Cc1cccs1)S(=O)(=O)c1ccc(S(=O)(=O)NC2CCCCC2)cc1)Nc1ccccc1 the results were L major viab 41, RAM inhibit 14*, ABCG2 inh 7, ABCB1 inh 1, WT yeast gro inh 3 and RAM efflux-def 1.
